Measured values as given in ChEMBL document CHEMBL1152579, “Substrate specificity effects of lipoxygenase products and inhibitors on soybean lipoxygenase-1” (Bioorg Med Chem, 2009).
pKi: −log10 of the molar value. Where a name gives a salt, the structure may show the parent alone.

Experiments:
[1] = target: T1, Seed linoleate 13S-lipoxygenase-1 (Glycine max) (UniProt P08170); test: Allosteric inhibition of soybean LO1 assessed as increase in arachidonic acid/linoleic acid ratio at 0.5 uM by substrate specificity assay
T1 sequence (whole entry): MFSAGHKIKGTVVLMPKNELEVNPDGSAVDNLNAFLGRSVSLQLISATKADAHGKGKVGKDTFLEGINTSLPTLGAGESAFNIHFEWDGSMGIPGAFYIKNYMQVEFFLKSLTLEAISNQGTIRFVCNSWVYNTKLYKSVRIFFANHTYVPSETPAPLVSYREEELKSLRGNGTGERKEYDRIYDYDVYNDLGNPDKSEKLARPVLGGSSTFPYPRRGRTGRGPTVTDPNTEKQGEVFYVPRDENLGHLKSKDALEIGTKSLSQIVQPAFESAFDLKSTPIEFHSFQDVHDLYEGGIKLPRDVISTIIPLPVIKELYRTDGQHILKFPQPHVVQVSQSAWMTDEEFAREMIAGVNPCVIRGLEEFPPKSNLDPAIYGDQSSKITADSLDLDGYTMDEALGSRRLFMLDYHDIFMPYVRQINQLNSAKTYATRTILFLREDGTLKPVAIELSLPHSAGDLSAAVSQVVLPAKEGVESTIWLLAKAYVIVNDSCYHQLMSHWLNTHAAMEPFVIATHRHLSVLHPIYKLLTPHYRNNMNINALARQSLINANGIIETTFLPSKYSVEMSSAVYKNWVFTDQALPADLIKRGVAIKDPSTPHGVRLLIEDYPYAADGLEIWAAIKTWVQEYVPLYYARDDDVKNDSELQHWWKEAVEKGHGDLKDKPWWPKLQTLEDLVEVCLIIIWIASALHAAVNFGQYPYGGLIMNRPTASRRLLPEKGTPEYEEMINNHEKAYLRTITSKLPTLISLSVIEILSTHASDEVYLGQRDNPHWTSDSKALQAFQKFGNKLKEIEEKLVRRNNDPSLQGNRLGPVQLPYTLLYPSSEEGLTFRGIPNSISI

[2] = target: T1, Seed linoleate 13S-lipoxygenase-1 (Glycine max); test: Allosteric inhibition of soybean LO1 assessed as increase in arachidonic acid/linoleic acid ratio at 1 uM by substrate specificity assay
[3] = target: T2, Seed linoleate 13S-lipoxygenase-1 (Glycine max, UniProt P08170); test: Binding affinity to soybean LO1
T2 sequence (P08170 whole entry): T1 sequence (whole entry)

[4] = target: T1, Seed linoleate 13S-lipoxygenase-1 (Glycine max); test: Allosteric inhibition of soybean LO1 assessed as increase in arachidonic acid/linoleic acid ratio at 5 uM by substrate specificity assay
[5] = target: T1, Seed linoleate 13S-lipoxygenase-1 (Glycine max); test: Allosteric inhibition of soybean LO1 assessed as increase in arachidonic acid/linoleic acid ratio at 1 uM by substrate specificity assay
[6] = target: T1, Seed linoleate 13S-lipoxygenase-1 (Glycine max); test: Inhibition of soybean LO1 assessed as increase in non-endogenous arachidonic acid/linoleic acid maximal ratio by substrate specificity assay
Procedure, shortened: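 Inhibitor titrated into competitive substrate-capture reactions: sLO-1 with 1:1 AA:LA at 1 μM total substrate, 100 mM borate pH 9.2, 22 °C. Product ratio was measured by HPLC at each concentration. The change in (kcat/KM)AA/(kcat/KM)LA ratio was plotted against inhibitor concentration and fit to a saturation curve, giving the maximal ratio at saturation.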

[7] = target: T1, Seed linoleate 13S-lipoxygenase-1 (Glycine max); test: Competitive inhibition of soybean LO1 assessed as increase in arachidonic acid/linoleic acid ratio at 5 uM by substrate specificity assay
[8] = target: T1, Seed linoleate 13S-lipoxygenase-1 (Glycine max); test: Allosteric inhibition of soybean LO1 assessed as increase in arachidonic acid/linoleic acid ratio at 10 uM by substrate specificity assay
[9] = target: T1, Seed linoleate 13S-lipoxygenase-1 (Glycine max); test: Mixed-type inhibition of soybean LO1 assessed as increase in arachidonic acid/linoleic acid ratio at 30 uM by substrate specificity assay
[10] = target: T1, Seed linoleate 13S-lipoxygenase-1 (Glycine max); test: Mixed-type inhibition of soybean LO1 assessed as increase in arachidonic acid/linoleic acid ratio at 65 uM by substrate specificity assay
[11] = target: T1, Seed linoleate 13S-lipoxygenase-1 (Glycine max); test: Mixed-type inhibition of soybean LO1 assessed as increase in arachidonic acid/linoleic acid ratio at 13 uM by substrate specificity assay
[12] = target: T2, Seed linoleate 13S-lipoxygenase-1; test: Binding affinity to allosteric site of soybean LO1

SMILES	Ratio [1]	Ratio [2]	pKi [3]	Ratio [4]	Ratio [5]	Ratio [6]	Ratio [7]	Ratio [8]	Ratio [9]	Ratio [10]	Ratio [11]	pKi [12]
CCCCCCCC/C=C\CCCCCCCCOS(=O)(=O)O [OLEYL SULFATE]	2.5	3.2	6.15	4.8	3.2	5.4	4.7	4.8	–	–	–	–
CCCCCC/C=C\CCCCCCCCOS(=O)(=O)O	–	–	–	–	–	7.4	–	–	3	4	2.3	3.85
